# Experimental data as given in PMC9099118 (Clinical and Translational Science, 2022).
# Entries after “also recorded” stand apart in the source; their conditions may differ.
# Key:
# [1] = Phase I safety: adverse events, Part A; assay type: in vivo, human; settings: for Related AE / Total number of participants with at least one AE / Upper respiratory tract infection / Cough / Headache: n (%)
# [2] = Phase I safety: laboratory tests; assay type: in vivo, human
# Method in brief: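 Healthy volunteers in single- and multiple-ascending inhaled-dose cohorts, randomized against placebo and blinded to investigator and subject. All dosed subjects were analysed. Change from baseline was assessed in vital signs, 12-lead ECG, spirometry and laboratory tests. Lab monitoring for JAK-related toxicity covered reticulocyte counts, lymphocyte subsets and fasting lipids.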
# [3] = Scintigraphy study: plasma PK and safety; assay type: in vivo, human; settings: single 1 mg radiolabeled dose
# [4] = test system: fractional exhaled nitric oxide (FeNO); settings: patients with mild asthma, inhaled; cited from earlier work
# [5] = Part B MAD, 15 mg b.i.d. (n = 6)
structure (smiles),measurement,setting,value
CN(CCC#N)C1CCN(C(=O)Cn2cc(NC(=O)c3cnn4cccnc34)c(-c3cc(Cl)ccc3OC(F)F)n2)CC1 [GDC‐0214],Related AE,"[1]; Part A SAD, 0.5 mg (n = 3)",0
same,Total number of participants with at least one AE,"[1]; Part A SAD, 0.5 mg (n = 3)",2 (66.7%)
same,Upper respiratory tract infection,"[1]; Part A SAD, 0.5 mg (n = 3)",0
same,AE leading to withdrawal from treatment,"[1]; Part A SAD, 1.5 mg (n = 6)",0
same,Serious AE,"[1]; Part A SAD, 1.5 mg (n = 6)",0
same,Total number of AEs,"[1]; Part A SAD, 1.5 mg (n = 6)",5
same,Total number of deaths,"[1]; Part A SAD, 1.5 mg (n = 6)",0
same,Total number of participants withdrawn from study due to an AE,"[1]; Part A SAD, 1.5 mg (n = 6)",0
same,Related AE,"[1]; Part A SAD, 1.5 mg (n = 6)",1 (16.7%)
same,Total number of participants with at least one AE,"[1]; Part A SAD, 1.5 mg (n = 6)",3 (50.0%)
same,AE leading to withdrawal from treatment,"[1]; Part A SAD, 5 mg (n = 6)",0
same,Serious AE,"[1]; Part A SAD, 5 mg (n = 6)",0
same,Total number of AEs,"[1]; Part A SAD, 5 mg (n = 6)",2
same,Total number of deaths,"[1]; Part A SAD, 5 mg (n = 6)",0
same,Total number of participants withdrawn from study due to an AE,"[1]; Part A SAD, 5 mg (n = 6)",0
same,Related AE,"[1]; Part A SAD, 5 mg (n = 6)",0
same,Total number of participants with at least one AE,"[1]; Part A SAD, 5 mg (n = 6)",2 (33.3%)
same,Upper respiratory tract infection,"[1]; Part A SAD, 5 mg (n = 6)",0
same,AE leading to withdrawal from treatment,"[1]; Part A SAD, 15 mg (n = 6)",0
same,Serious AE,"[1]; Part A SAD, 15 mg (n = 6)",0
same,Total number of AEs,"[1]; Part A SAD, 15 mg (n = 6)",4
same,Total number of deaths,"[1]; Part A SAD, 15 mg (n = 6)",0
same,Total number of participants withdrawn from study due to an AE,"[1]; Part A SAD, 15 mg (n = 6)",0
same,Related AE,"[1]; Part A SAD, 15 mg (n = 6)",1 (16.7%)
same,Total number of participants with at least one AE,"[1]; Part A SAD, 15 mg (n = 6)",4 (66.7%)
same,Upper respiratory tract infection,"[1]; Part A SAD, 15 mg (n = 6)",0
same,Total number of participants with at least one AE,"[1]; Part B MAD, 1 mg q.d. 14 days (n = 6)",6 (100%)
same,AE leading to withdrawal from treatment,"[1]; Part B MAD, 1 mg q.d. (n = 6)",0
same,Related serious AE,"[1]; Part B MAD, 1 mg q.d. (n = 6)",0
same,Serious AE,"[1]; Part B MAD, 1 mg q.d. (n = 6)",0
same,Total number of AEs,"[1]; Part B MAD, 1 mg q.d. (n = 6)",6
same,Total number of deaths,"[1]; Part B MAD, 1 mg q.d. (n = 6)",0
same,Total number of participants withdrawn from study due to an AE,"[1]; Part B MAD, 1 mg q.d. (n = 6)",0
same,Cough,"[1]; Part B MAD, 1 mg q.d. (n = 6)",0
same,Headache,"[1]; Part B MAD, 1 mg q.d. (n = 6)",1 (16.7%)
same,Related AE,"[1]; Part B MAD, 1 mg q.d. (n = 6)",0
same,Upper respiratory tract infection,"[1]; Part B MAD, 1 mg q.d. (n = 6)",2 (33.3%)
same,Total number of participants with at least one AE,"[1]; Part B MAD, 3 mg q.d. 14 days (n = 6)",4 (66.7%)
same,AE leading to withdrawal from treatment,"[1]; Part B MAD, 3 mg q.d. (n = 6)",0
same,Related serious AE,"[1]; Part B MAD, 3 mg q.d. (n = 6)",0
same,Serious AE,"[1]; Part B MAD, 3 mg q.d. (n = 6)",0
same,Total number of AEs,"[1]; Part B MAD, 3 mg q.d. (n = 6)",11
same,Total number of deaths,"[1]; Part B MAD, 3 mg q.d. (n = 6)",0
same,Total number of participants withdrawn from study due to an AE,"[1]; Part B MAD, 3 mg q.d. (n = 6)",0
same,Cough,"[1]; Part B MAD, 3 mg q.d. (n = 6)",1 (16.7%)
same,Headache,"[1]; Part B MAD, 3 mg q.d. (n = 6)",2 (33.3%)
same,Related AE,"[1]; Part B MAD, 3 mg q.d. (n = 6)",1 (16.7%)
same,Upper respiratory tract infection,"[1]; Part B MAD, 3 mg q.d. (n = 6)",3 (50.0%)
same,Total number of participants with at least one AE,"[1]; Part B MAD, 10 mg q.d. 14 days (n = 6)",6 (100%)
same,AE leading to withdrawal from treatment,"[1]; Part B MAD, 10 mg q.d. (n = 6)",0
same,Related serious AE,"[1]; Part B MAD, 10 mg q.d. (n = 6)",0
same,Serious AE,"[1]; Part B MAD, 10 mg q.d. (n = 6)",0
same,Total number of AEs,"[1]; Part B MAD, 10 mg q.d. (n = 6)",13
same,Total number of deaths,"[1]; Part B MAD, 10 mg q.d. (n = 6)",0
same,Total number of participants withdrawn from study due to an AE,"[1]; Part B MAD, 10 mg q.d. (n = 6)",0
same,Cough,"[1]; Part B MAD, 10 mg q.d. (n = 6)",0
same,Headache,"[1]; Part B MAD, 10 mg q.d. (n = 6)",0
same,Related AE,"[1]; Part B MAD, 10 mg q.d. (n = 6)",0
same,Upper respiratory tract infection,"[1]; Part B MAD, 10 mg q.d. (n = 6)",2 (33.3%)
same,Total number of participants with at least one AE,"[1]; Part B MAD, 15 mg b.i.d. 14 days (n = 6)",4 (66.7%)
same,AE leading to withdrawal from treatment,[1]; [5],0
same,Related serious AE,[1]; [5],0
same,Serious AE,[1]; [5],0
same,Total number of AEs,[1]; [5],8
same,Total number of deaths,[1]; [5],0
same,Total number of participants withdrawn from study due to an AE,[1]; [5],0
same,Cough,[1]; [5],0
same,Headache,[1]; [5],2 (33.3%)
same,Related AE,[1]; [5],0
same,Upper respiratory tract infection,[1]; [5],0
same,severity of adverse events,"[1]; after single and multiple doses, all adverse events",mild or moderate
same,safety and tolerability,[1]; up to a single dose of 15 mg or multiple doses up to 15 mg b.i.d. for 14 days,safe and well tolerated
same,"changes in laboratory parameters, ECGs, or vital signs",[2]; Parts A and B,no clinically relevant changes
same,"changes in CD4T cells, CD8T cells, or B cells","[2]; compared to placebo, GDC-0214-treated cohorts",no significant changes
same,"changes from baseline in levels of NK cells, reticulocytes, or low-density lipoprotein cholesterol",[2]; indicators of systemic effects of JAK1 inhibition,no significant changes
same,tolerability,[3],well tolerated
same,fractional exhaled nitric oxide (FeNO),[4],reduced; also recorded: dose‐dependent decreases
